The list is not random: actives were taken first. Their share in the collection is about 2%.
PAD4 FP inh = human PAD4 inhibitors, primary screen, biochemical, fluorescence polarization, 1536-well format; Protein-arginine deiminase type-4 (Homo sapiens), Q9UM07; recombinant PAD4, RCA probe fluorescence polarization; inhibition, % at 6.36 µM; 330,000 compounds, 0.41% hits;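 active = percent inhibition above a cutoff equal to the mean of all tested compounds plus 3 SD, cut at about 15% in these data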;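 also: 0% = PAD4 with RCA probe and DMSO and 100% = probe without PAD4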
TCR-CD3 inh = inhibitors of human TCR-CD3 interaction, primary screen, biochemical, fluorescence, TAMRA-labeled TCR probe; inhibition, % at 9.4 µM; 360,000 compounds, 0.37% hits; T-cell receptor (TCR); in the data active = inhibition above about 19%;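 also: recombinant mutant TCR 2C K166C tagged with TAMRA read by polarization; 0% = receptor in buffer alone and 100% = receptor with positive control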
TDP2 absorb = human TDP2 enzyme inhibitors, primary screen, biochemical, epi absorbance, recombinant enzyme. Tyrosyl-DNA phosphodiesterase 2 (Homo sapiens), O95551. 370,000 compounds, 0.34% hits. inhibition, % at 12.8 µM. AID 720702, 2013. T5PNP hydrolysis, p-nitrophenol absorbance 415 nm;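 active = inhibition above the mean of all tested compounds plus 3 SD, set per campaign, cut at about 25% in these data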;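 also: 0% = DMSO with enzyme and 100% = buffer with substrate but no TDP2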
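Test system: human TDP2 enzyme; Input: 120 nM TDP2 per well; Buffer or medium: Mg2+-containing Tris-HCl buffer, pH 7.5; Reagent: 5 mM T5PNP; Dosing: 12.8 µM single point, 1% DMSO; Incubation: reaction 2 h, 37 °C; Detection: p-Nitrophenol epi absorbance; Read-out: % inhibition relative to enzyme-containing and enzyme-free wells; Replicates: single well per compound.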
mABHD4 FP = ABHD4 inhibitors, primary screen, biochemical, fluorescence polarization, mouse. purified mABHD4, FP-Rh probe fluorescence polarization. inhibition, % at 8.92 µM. 370,000 compounds, 0.54% hits. AID 720543, 2013;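 active = inhibition exceeding the mean over every tested compound plus 3 SD, cut at about 30% in these data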;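 also: 0% = plate median of compound wells and 100% = S159A mutant with DMSO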
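Test system: mouse ABHD4 enzyme, wild type. Reagent: FP-Rh fluorescent activity-based probe, added after compound pre-incubation. Timing: pre-incubation 45 min, probe exposure 60 min, at 25 °C. Technique: FP readout, ex 525 nm / em 598 nm. Benchmarks: high control S159A mutant with DMSO, low control median of compound wells.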
SIAE primary = human SIAE inhibitors, primary screen, biochemical, fluorescence polarization, FP-Rh probe, 1536-well HTS. Sialate O-acetylesterase (Homo sapiens), Q9HAT2. SIAE FP-Rh probe binding. inhibition, % at 9.66 µM. 370,000 compounds, 0.69% hits. AID 1053197, 2014;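 active = inhibition above a cutoff: mean of compounds within the control limits plus 3 SD of those, cut at about 17% in these data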;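 also: 0% = plate median of compound wells and 100% = probe without SIAE protein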
HTRA1 inh = HTRA1 serine protease inhibitors, primary screen, biochemical, fluorescence polarization, HTS; Q92743; recombinant HTRA1, FP-rhodamine activity-based probe; inhibition, % at 5.96 µM; 340,000 compounds, 0.5% hits; AID 504803, 2011; in the data active = inhibition above about 36%;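 also: 0% = enzyme with DMSO and 100% = wells lacking enzyme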
Target sequence (Q92743 whole entry, looked up): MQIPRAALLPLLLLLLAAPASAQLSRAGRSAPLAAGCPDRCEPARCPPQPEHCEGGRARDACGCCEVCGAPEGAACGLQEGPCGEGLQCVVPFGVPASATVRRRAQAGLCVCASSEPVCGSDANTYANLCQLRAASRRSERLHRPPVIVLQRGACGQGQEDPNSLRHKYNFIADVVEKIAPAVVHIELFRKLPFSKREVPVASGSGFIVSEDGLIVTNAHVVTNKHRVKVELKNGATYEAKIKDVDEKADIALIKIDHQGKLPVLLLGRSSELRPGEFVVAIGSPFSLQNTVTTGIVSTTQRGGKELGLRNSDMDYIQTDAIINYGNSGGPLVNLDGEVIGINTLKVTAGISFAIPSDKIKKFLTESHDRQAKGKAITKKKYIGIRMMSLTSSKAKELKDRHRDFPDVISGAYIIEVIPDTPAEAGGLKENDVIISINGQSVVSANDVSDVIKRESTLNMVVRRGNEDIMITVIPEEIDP
HTRA1 inh conf = HTRA1 protease inhibitors, retest, confirmation, biochemical, fluorescence polarization | 1,600 compounds, 66% hits | shares compounds with HTRA1 inh | recombinant HTRA1, FP-rhodamine activity-based probe | inhibition, % at 5.96 µM;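 active = mean inhibition over three repeats above a set limit taken from the earlier primary screen, cut at about 37% in these data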;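 also: 0% = HTRA1 with DMSO and 100% = wells lacking HTRA1; inhibitors block probe binding so polarization drops and inhibition rises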
Starred values were filed as active, the others as inactive; . = no result given.

SMILES	PAD4 FP inh	TCR-CD3 inh	TDP2 absorb	mABHD4 FP	SIAE primary	HTRA1 inh	HTRA1 inh conf
O=C(Oc1c(CN2CCOCC2)cc(Cl)c2cccnc12)c1ccccc1Br	0	-9	-11	3	-3	39*	27
Cc1ccccc1-c1nn(-c2ccc(F)cc2F)cc1CNCCN(C)C	-1	-1	-9	-3	2	-7	.
CC(=O)OCC1OC(COC(C)=O)(c2ccc(C)cc2)C(OC(C)=O)C1OC(C)=O (centres undefined)	.	-5	5	3	-3	2	.
COc1cc(C(=O)NCCc2ncccc2C)ccc1OC1CCN(C(C)=O)CC1	0	-7	-13	0	0	3	.
COCCNC(=O)C1Nc2ccc(OC(F)(F)F)cc2C2C=CCC12 (centres undefined)	-4	3	7	29	13	33	.
Nc1[nH]c(C(=O)c2ccccc2)c(-c2ccc(Cl)cc2)c1C(=O)NCc1ccccc1	.	-2	-6	7	-7	.	.
Cc1nc2ccc(C(=O)N3CCN(C(=O)C(Cl)Cl)CC3)cc2n1C1CCCC1	.	.	-2	-2	2	.	.
COc1ccc(CCNC(=O)CCCn2c(=O)c3cccn3c3cccnc32)c(OC)c1OC	-2	7	7	2	0	7	.
CNC(=O)N(O)C1N(/N=C/c2ccc(SC)cc2)C(=S)SC1(C)C (centres undefined)	2	-8	0	-1	1	3	.
Cc1cc2c(cc1C)N(C(=O)CCl)CCN2C(=O)CCl	.	-2	-4	5	0	3	.
Cc1ccccc1C1C(C#N)=C2N=C(N)c3c(sc4c3CCCCC4)N2C2=C1C(=O)CCC2 (centres undefined)	-13	.	.	.	.	50*	27
O=c1cc(-c2ccc(O)cc2)oc2c(-c3c(O)cc(O)c4c(=O)cc(-c5ccc(O)cc5)oc34)c(O)cc(O)c12	0	12	-4	-15	-24	53*	50*
CCN(C(=O)c1c([N+](=O)[O-])cnn1C)c1ccccc1	.	3	12	-3	0	37*	32
COc1cc(CNCc2cc(OC)ccc2OC)cc(OC)c1	3	-7	-11	8	6	0	.
CCOC(=O)/C(C#N)=C1/C=CN(Cc2ccccc2)C=N1	-1	-2	-3	-3	3	-2	.
COc1ccc(OC)c(CN2C(=O)c3ccccc3C2c2nnnn2-c2ccc3c(c2)OCCO3)c1 (centres undefined)	.	2	3	5	7	.	.
CCn1c2ccccc2c2c3ncc4cccn4c3ccc21	-14	1	13	9	-28	47*	-17
CC(=O)NC(c1cccc([N+](=O)[O-])c1)c1ccc2cccnc2c1O (centres undefined)	.	-7	-26	14	13	37*	63*
CCOC(=O)NC(=O)c1cn(N(C)c2ncc(C(F)(F)F)cc2Cl)c(=O)[nH]c1=O	-2	-1	-8	-2	5	0	.
CCCC[n+]1c(C)sc2cc(OC)ccc21	14	1	9	4	4	-5	.
CCC(=O)NC(c1ccccc1OC)c1ccc2cccnc2c1O (centres undefined)	1	.	.	.	.	41*	43*
Oc1ccc2ccccc2c1/C=N/Nc1nnc(-c2ncc[nH]2)c2ccccc12	1	7	-5	23	16	38*	100*
O=C(Oc1ccc(Cl)c2cccnc12)c1ccco1	-4	0	-3	0	1	72*	76*
CCOC(=O)c1ccccc1NS(=O)(=O)c1ccc(OCC)cc1	-1	5	0	-5	1	-24	.
CCOC(=O)N1CCN(C(=O)C[C@H]2C[C@@]3(C(=O)OC)C(=C[C@H](C4CCCC4)O[C@@H]3C)N(Cc3ccc(Cl)cc3Cl)C2=O)CC1	.	.	-2	-12	-6	.	.
SMILES	PAD4 FP inh	TCR-CD3 inh	TDP2 absorb	mABHD4 FP	SIAE primary	HTRA1 inh	HTRA1 inh conf
CC(=O)C(C(C)=O)c1c(Cl)c(O)c(O)c2c(C(=O)c3ccccc3)coc12	-1	-2	-17	43*	-1	65*	82*
CCCNC(=O)C1(C)CCCN(Cc2ccsc2)C1 (centres undefined)	.	3	-1	-2	-5	.	.
CCNC(=O)C1(C)CCCN(Cc2cccc3c2OCCO3)C1 (centres undefined)	.	4	-2	-5	-1	.	.
CCCCC(=O)Nc1ccc(N2CCCC2)cc1	-6	0	-18	5	2	44*	38*
Oc1ccccc1NCC(O)Cn1ccc2ccccc21 (centres undefined)	-6	0	17	27	10	54*	21
C/C(=N\NC(=O)c1cc2ccccc2cc1O)c1ccccn1	-10	-11	-11	21	7	52*	18
O=C(CN(CC1CCCO1)C(=O)CNS(=O)(=O)c1ccccc1)NCCc1ccccc1 (centres undefined)	0	-1	-4	3	0	-2	.
CCOC(=O)N1CCN(C(=O)CCn2c(=S)[nH]c3ccsc3c2=O)CC1	-3	2	-6	-9	-4	-2	.
COC(=O)c1ccccc1NC(=O)c1ccccc1OC	-4	9	15	0	-4	-6	.
Cc1ccc2c(c1)c(C)cc[n+]2Cc1ccccc1	6	4	3	0	5	42*	6
O=[N+]([O-])c1ccc(NC(c2ccccc2)c2ccc3cccnc3c2O)cc1 (centres undefined)	.	-3	-1	7	6	36*	40*
CCC[C@H]1[C@@H](NC(=O)C2CCCCC2)CC[C@@]23CCCN2C(=O)CCC[C@@H]13	.	.	3	5	-22	.	.
O=C(CCc1ccccc1)NC(c1cccs1)c1cc(Cl)c2cccnc2c1O (centres undefined)	.	-5	-6	-3	0	49*	54*
C[C@]12CCC[C@H](O1)c1c(cc3c(c1O)C(=O)c1c(O)cc(O)cc1C3=O)O2	-7	-2	-7	2	-18	37*	62*
O=C(N/N=C/c1ccc(Sc2ccccn2)o1)c1cc2ccccc2cc1O	5	.	.	.	.	60*	49*
O=C(C=C(O)c1ccc(Cl)cc1)C(=O)NNC(=O)C(O)(c1ccccc1)c1ccccc1	.	7	-4	-8	-12	41*	36*
CCc1ccc2[nH]c(=O)c(C3C(C#N)=C(N)Oc4c3ccc3cccnc43)cc2c1 (centres undefined)	-2	14	-12	17	9	82*	14
Cc1c(N=C2C=CC(=O)c3ccccc32)c(=O)n(-c2ccccc2)n1C	.	2	24	10	7	37*	33

Screening results (PubChem BioAssay)
